Assay results taken from ChEMBL document CHEMBL2417509, “Synthesis and biological evaluation of prodigiosene conjugates of porphyrin, estrone and 4-hydroxytamoxifen” (2013).
The source made the active and inactive calls. The calls are words filed in the database; no cut-off is given here.

Legend:
NCI-H322M = assay: Cytotoxicity against human NCI-H322M cells after 2 days by sulforhodamine B assay; format: functional; conditions: 48 h
Summary of the method: (§1)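 NCI60 multi-dose screen, 59 human tumour lines available. Cells exposed to compound across a 5-log mol/L concentration range for 2 days, then fixed and stained with sulphorhodamine B, optical density read. Growth inhibition calculated against time-zero control and untreated cells. GI50 derived from the dose series, average of two replicates.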

DU-145 = assay: Cytotoxicity against human DU145 cells after 2 days by sulforhodamine B assay; format: functional; conditions: DU-145, 48 h; summary of the method: as §1
PC-3 = assay: Cytotoxicity against human PC3 cells after 2 days by sulforhodamine B assay; format: functional; conditions: PC-3, 48 h; summary of the method: as §1
MDA-MB-468 = assay: Cytotoxicity against human MDA-MB-468 cells after 2 days by sulforhodamine B assay; format: functional; conditions: MDA-MB-468, 48 h; summary of the method: as §1
RXF 393 = assay: Cytotoxicity against human RXF393 cells after 2 days by sulforhodamine B assay; format: functional; conditions: RXF 393, 48 h; summary of the method: as §1
MDA-MB-231 [1] = assay: Cytotoxicity against human ER negative MDA-MB-231 cells assessed as cell viability at 1 uM after 72 hrs by MTT assay; format: functional, cell-based
Summary of the method: (§2)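 Lines kept in DMEM with 10% fetal bovine serum and 1% penicillin/streptomycin at 37 °C, 5% CO2. Compound applied at 1 µM for 72 h, then standard MTT reduction read-out. Viability given as mean percentage of formazan formed by treated cells relative to mock-treated cells (0.1% DMSO). Run in quadruplicate, standard error, Student's t-test.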

RPMI-8226 = assay: Cytotoxicity against human RPMI8226 cells after 2 days by sulforhodamine B assay; format: functional; conditions: RPMI-8226, 48 h; summary of the method: as §1
MCF7 [2] = assay: Cytotoxicity against human MCF7 cells after 2 days by sulforhodamine B assay; format: functional; conditions: MCF7, 48 h; summary of the method: as §1
HCT-15 = assay: Cytotoxicity against human HCT15 cells after 2 days by sulforhodamine B assay; format: functional; conditions: HCT-15, 48 h; summary of the method: as §1
NCI-H226 = assay: Cytotoxicity against human NCI-H226 cells after 2 days by sulforhodamine B assay; format: functional; conditions: NCI-H226, 48 h; summary of the method: as §1
Malme-3M = assay: Cytotoxicity against human MALME-3M cells after 2 days by sulforhodamine B assay; format: functional; conditions: 48 h; summary of the method: as §1
HL-60(TB) = assay: Cytotoxicity against human HL-60(TB) cells after 2 days by sulforhodamine B assay; format: functional; conditions: HL-60, 48 h
Summary of the method: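 NCI60 multi-dose screen: cells exposed to compound over a 5-log mol/L concentration range for 2 days, then fixed and stained with sulphorhodamine B and optical density read. Growth inhibition calculated relative to time-zero control and untreated cells; GI50 reported as average of two replicates.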

HCC 2998 = assay: Cytotoxicity against human HCC2998 cells after 2 days by sulforhodamine B assay; format: functional; conditions: HCC 2998, 48 h; summary of the method: as §1
SK-MEL-2 = assay: Cytotoxicity against human SK-MEL-2 cells after 2 days by sulforhodamine B assay; format: functional; conditions: SK-MEL-2, 48 h; summary of the method: as §1
[3] = Cytotoxicity against human Hs578T cells after 2 days by sulforhodamine B assay; format: functional; conditions: Hs-578T, 48 h; summary of the method: as §1
OVCAR-5 = assay: Cytotoxicity against human OVCAR5 cells after 2 days by sulforhodamine B assay; format: functional; conditions: OVCAR-5, 48 h; summary of the method: as §1
MDA-MB-231 [4] = assay: Cytotoxicity against human MDA-MB-231 cells after 2 days by sulforhodamine B assay; format: functional; conditions: MDA-MB-231, 48 h; summary of the method: as §1
A549 = assay: Cytotoxicity against human A549/ATCC cells after 2 days by sulforhodamine B assay; format: functional; conditions: A549, 48 h; summary of the method: as §1
HOP-92 = assay: Cytotoxicity against human HOP92 cells after 2 days by sulforhodamine B assay; format: functional; conditions: HOP-92, 48 h; summary of the method: as §1
K562 = assay: Cytotoxicity against human K562 cells after 2 days by sulforhodamine B assay; format: functional; conditions: K562, 48 h; summary of the method: as §1
NCI-H460 = assay: Cytotoxicity against human NCI-H460 cells after 2 days by sulforhodamine B assay; format: functional; conditions: NCI-H460, 48 h; summary of the method: as §1
SF-539 = assay: Cytotoxicity against human SF539 cells after 2 days by sulforhodamine B assay; format: functional; conditions: SF-539, 48 h; summary of the method: as §1
MCF7 [5] = assay: Cytotoxicity against human ER positive MCF7 cells assessed as cell viability at 1 uM after 72 hrs by MTT assay; format: functional, cell-based; summary of the method: as §2
BT-549 = assay: Cytotoxicity against human BT549 cells after 2 days by sulforhodamine B assay; format: functional; conditions: BT-549, 48 h; summary of the method: as §1
CCRF-CEM = assay: Cytotoxicity against human CCRF-CEM cells after 2 days by sulforhodamine B assay; format: functional; conditions: 48 h; summary of the method: as §1
MOLT-4 = assay: Cytotoxicity against human MOLT4 cells after 2 days by sulforhodamine B assay; format: functional; conditions: MOLT-4, 48 h; summary of the method: as §1
MDA-MB-435 = assay: Cytotoxicity against human MDA-MB-435 cells after 2 days by sulforhodamine B assay; format: functional; conditions: MDA-MB-435, 48 h; summary of the method: as §1
HCT-116 = assay: Cytotoxicity against human HCT116 cells after 2 days by sulforhodamine B assay; format: functional; conditions: HCT-116, 48 h; summary of the method: as §1
NCI-H23 = assay: Cytotoxicity against human NCI-H23 cells after 2 days by sulforhodamine B assay; format: functional; conditions: NCI-H23, 48 h; summary of the method: as §1
SF-268 = assay: Cytotoxicity against human SF268 cells after 2 days by sulforhodamine B assay; format: functional; conditions: SF-268, 48 h; summary of the method: as §1
[6] = read-out: LC50 (the source's name)

## COc1cc(-c2ccc[nH]2)[nH]c1/C=C1\N=C(C)C(C(=O)CCC(=O)Oc2ccc3c(c2)CC[C@@H]2[C@@H]3CC[C@]3(C)C(=O)CC[C@@H]23)=C1C
NCI-H322M
  GI50: 32.6 µM
  LC50 (concentration killing 50% of cells): > 100 µM
  TGI: > 100 µM
DU-145
  GI50: 1.96 µM
  LC50 (concentration killing 50% of starting cells): > 100 µM
  TGI: > 100 µM
PC-3
  GI50: 7.45 µM
  LC50 (concentration killing 50% of cells): > 100 µM
  TGI: > 100 µM
MDA-MB-468
  GI50: 17 µM
  LC50: > 100 µM
  TGI: > 100 µM
RXF 393
  GI50: 11.7 µM
  LC50 (concentration killing 50% of cells): > 100 µM
  TGI: > 100 µM
MDA-MB-231 [1]
  Activity: Active
RPMI-8226
  GI50: 6.86 µM
  LC50 (concentration killing 50% of cells present at time zero): > 100 µM
  TGI: > 100 µM
MCF7 [2]
  GI50: 1.91 µM
  LC50 (concentration giving 50% net cell kill): > 100 µM
  TGI: > 100 µM
HCT-15
  GI50: 2.6 µM
  LC50: > 100 µM
  TGI: > 100 µM
NCI-H226
  GI50: 11.1 µM
  LC50: > 100 µM
  TGI: > 100 µM
Malme-3M
  GI50: 29 µM
  LC50: > 100 µM
  TGI: > 100 µM
HL-60(TB)
  GI50: 55.8 µM
  TGI: > 100 µM
HL-60(TB); [6]
  CC50: > 100 µM
HCC 2998
  GI50: 17 µM
  LC50 (50% lethal concentration): > 100 µM
  TGI: > 100 µM
SK-MEL-2
  GI50: 15.6 µM
  LC50: > 100 µM
  TGI: 58.8 µM
[3]
  GI50: 14.2 µM
  TGI: > 100 µM
[3]; [6]
  CC50: > 100 µM
OVCAR-5
  GI50: 9.64 µM
  LC50: > 100 µM
  TGI: > 100 µM
MDA-MB-231 [4]
  GI50: 0.27 µM
  LC50: 23 µM
  TGI: 1.21 µM
A549
  GI50: 2.68 µM
  LC50 (concentration giving 50% net cell kill): > 100 µM
  TGI: > 100 µM
HOP-92
  GI50: 2.23 µM
  TGI: 19.4 µM
HOP-92; [6]
  CC50: > 100 µM
K562
  GI50: 4.23 µM
  LC50 (concentration killing 50% of cells): > 100 µM
  TGI: > 100 µM
NCI-H460
  GI50: 3.09 µM
  LC50: > 100 µM
  TGI: > 100 µM
SF-539
  GI50: 15.5 µM
  LC50: > 100 µM
  TGI: > 100 µM
MCF7 [5]
  Activity: inactive
BT-549
  GI50: 15.6 µM
  LC50 (concentration killing 50% of cells present at time zero): > 100 µM
  TGI: > 100 µM
CCRF-CEM
  GI50: 0.54 µM
  TGI: > 100 µM
CCRF-CEM; [6]
  CC50: > 100 µM
MOLT-4
  GI50: 2.72 µM
  TGI: > 100 µM
MOLT-4; [6]
  CC50: > 100 µM
MDA-MB-435
  GI50: 7.68 µM
  TGI: > 100 µM
MDA-MB-435; [6]
  CC50: > 100 µM
HCT-116
  GI50: 0.8 µM
  LC50 (concentration killing 50% of cells vs time zero): > 100 µM
  TGI: > 100 µM
NCI-H23
  GI50: 9.8 µM
  LC50 (concentration killing 50% of cells): > 100 µM
  TGI: > 100 µM
SF-268
  GI50: 5.62 µM
  LC50 (concentration killing 50% of cells): > 100 µM
  TGI: > 100 µM
